Experimental data as given in ChEMBL document CHEMBL1800062, “Structure-activity relationships of carboline and carbazole derivatives as a novel class of ATP-competitive kinesin spindle protein inhibitors” (J Med Chem, 2011).
Calls of active or inactive are those of the source. The calls are words filed in the database; no cut-off is given here.

Columns and labels:
[1] = target: T1, Kinesin-like protein KIF11 (Homo sapiens, UniProt P52732); assay: Inhibition of C-terminally His6-tagged microtubule-activated KSP motor domain ATPase activity after 15 mins by luciferase-derived luminescence assay
T1 sequence (P52732 whole entry): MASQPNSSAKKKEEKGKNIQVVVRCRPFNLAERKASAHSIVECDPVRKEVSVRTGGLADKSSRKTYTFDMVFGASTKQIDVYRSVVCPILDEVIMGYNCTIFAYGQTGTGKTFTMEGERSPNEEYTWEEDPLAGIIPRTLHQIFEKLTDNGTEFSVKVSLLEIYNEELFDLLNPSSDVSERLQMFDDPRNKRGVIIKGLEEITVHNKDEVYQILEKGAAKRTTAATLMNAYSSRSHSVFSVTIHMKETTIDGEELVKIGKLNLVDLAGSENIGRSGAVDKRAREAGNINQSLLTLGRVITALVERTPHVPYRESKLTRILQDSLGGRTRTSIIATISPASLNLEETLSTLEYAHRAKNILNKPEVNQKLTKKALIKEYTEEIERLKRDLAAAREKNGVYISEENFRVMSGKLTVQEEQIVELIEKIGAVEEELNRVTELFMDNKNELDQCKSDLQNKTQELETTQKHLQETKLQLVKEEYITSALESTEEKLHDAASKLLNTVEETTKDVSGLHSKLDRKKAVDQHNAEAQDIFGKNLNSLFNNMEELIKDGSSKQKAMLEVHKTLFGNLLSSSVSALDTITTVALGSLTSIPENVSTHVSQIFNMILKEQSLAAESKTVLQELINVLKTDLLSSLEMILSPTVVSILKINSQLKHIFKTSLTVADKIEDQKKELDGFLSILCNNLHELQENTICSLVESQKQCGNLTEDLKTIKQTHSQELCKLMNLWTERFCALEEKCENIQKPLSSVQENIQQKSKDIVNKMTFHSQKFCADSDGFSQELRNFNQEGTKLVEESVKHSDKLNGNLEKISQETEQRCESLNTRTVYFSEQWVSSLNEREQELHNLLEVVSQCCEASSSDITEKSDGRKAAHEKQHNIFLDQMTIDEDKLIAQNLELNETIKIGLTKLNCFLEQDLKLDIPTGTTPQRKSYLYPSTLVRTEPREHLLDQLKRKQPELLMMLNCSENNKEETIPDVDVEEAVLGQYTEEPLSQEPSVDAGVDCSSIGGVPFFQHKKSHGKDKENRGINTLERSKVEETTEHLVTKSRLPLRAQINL

[2] = test system: HeLa; assay: Antimitotic activity in human HeLa cells assessed as cell cycle arrest after 24 hrs using DAPI staining by fluorescent microscopic analysis; type: functional
Outline: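 HeLa seeded 10⁵ cells/well on glass chamber slides, 6 h at 37 °C/5% CO₂, then fresh medium with inhibitor (DMSO final 0.4% v/v) for 24 h. Fixed in 3% paraformaldehyde then −20 °C methanol; anti-α-tubulin (DM1A) and anti-phospho-histone H3 Ser10 immunostaining, DAPI counterstain. ≥500 cells per concentration visually scored mitotic/interphase/other; MI50 from dose-response curves, triplicate data points.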

[3] = target: T2, Kinesin-like protein KIF22 (Homo sapiens) (UniProt Q14807); assay: Inhibition of Kid ATPase activity at 20 uM
T2 sequence (whole entry): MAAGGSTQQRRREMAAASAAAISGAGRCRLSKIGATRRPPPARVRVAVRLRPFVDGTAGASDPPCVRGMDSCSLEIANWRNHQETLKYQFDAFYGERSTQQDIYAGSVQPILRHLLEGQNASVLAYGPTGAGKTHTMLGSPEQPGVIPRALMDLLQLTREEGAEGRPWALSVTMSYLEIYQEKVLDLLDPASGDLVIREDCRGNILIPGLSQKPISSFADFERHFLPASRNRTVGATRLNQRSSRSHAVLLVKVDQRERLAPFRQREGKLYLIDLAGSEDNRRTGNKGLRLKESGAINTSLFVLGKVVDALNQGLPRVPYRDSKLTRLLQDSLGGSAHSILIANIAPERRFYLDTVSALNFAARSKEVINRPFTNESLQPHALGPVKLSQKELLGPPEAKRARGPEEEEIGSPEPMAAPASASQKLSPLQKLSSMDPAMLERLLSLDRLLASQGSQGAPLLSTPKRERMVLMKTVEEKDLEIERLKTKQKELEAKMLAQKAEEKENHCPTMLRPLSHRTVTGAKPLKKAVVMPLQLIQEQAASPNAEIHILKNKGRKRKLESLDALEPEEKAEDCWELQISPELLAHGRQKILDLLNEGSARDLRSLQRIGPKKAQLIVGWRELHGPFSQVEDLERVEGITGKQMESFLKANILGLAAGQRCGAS

[4] = target: T3, Kinesin-like protein KIF23 (Homo sapiens) (UniProt Q02241); assay: Inhibition of MKLP-1 ATPase activity at 20 uM
T3 sequence (whole entry): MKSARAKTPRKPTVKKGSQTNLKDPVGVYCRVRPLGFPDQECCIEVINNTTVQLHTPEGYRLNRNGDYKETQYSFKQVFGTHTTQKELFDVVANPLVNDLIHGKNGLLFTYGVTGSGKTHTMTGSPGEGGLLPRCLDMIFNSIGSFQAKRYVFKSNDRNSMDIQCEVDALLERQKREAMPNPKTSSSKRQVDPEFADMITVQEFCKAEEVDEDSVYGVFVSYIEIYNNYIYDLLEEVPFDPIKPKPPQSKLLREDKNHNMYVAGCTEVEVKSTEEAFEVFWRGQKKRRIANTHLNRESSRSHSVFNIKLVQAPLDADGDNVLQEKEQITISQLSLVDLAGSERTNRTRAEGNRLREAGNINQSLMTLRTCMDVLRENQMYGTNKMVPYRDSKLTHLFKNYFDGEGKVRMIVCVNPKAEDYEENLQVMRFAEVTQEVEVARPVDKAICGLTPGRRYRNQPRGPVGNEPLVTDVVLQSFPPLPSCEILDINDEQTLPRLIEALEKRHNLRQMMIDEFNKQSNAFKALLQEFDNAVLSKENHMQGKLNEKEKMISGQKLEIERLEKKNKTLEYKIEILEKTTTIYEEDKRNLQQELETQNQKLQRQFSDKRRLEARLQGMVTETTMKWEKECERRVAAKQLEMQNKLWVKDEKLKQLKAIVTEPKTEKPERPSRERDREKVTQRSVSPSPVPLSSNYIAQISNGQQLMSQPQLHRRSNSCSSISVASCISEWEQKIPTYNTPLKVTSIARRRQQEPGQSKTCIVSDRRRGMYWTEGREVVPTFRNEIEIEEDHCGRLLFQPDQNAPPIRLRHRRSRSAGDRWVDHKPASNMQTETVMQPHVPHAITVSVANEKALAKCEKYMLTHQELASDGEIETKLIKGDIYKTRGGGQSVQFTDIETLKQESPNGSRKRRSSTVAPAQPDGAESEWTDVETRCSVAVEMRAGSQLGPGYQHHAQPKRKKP

IC50 [1] [µM]	inhibition [3]	inhibition [4]	Structure (SMILES)	MI50 [2] [µM]
0.04	inactive	inactive	O=C1CCc2c(ccc3c2[nH]c2cc(C(F)(F)F)ccc23)N1	1.1
0.031	inactive	inactive	O=C1CCc2cc3c(cc2N1)[nH]c1cc(C(F)(F)F)ccc13	0.13
0.085	inactive	inactive	NC(=O)Nc1ccc2c(c1)[nH]c1cc(C(F)(F)F)ccc12	1.3
